Results as given in ChEMBL document CHEMBL3804783, “Identification of a Small Molecule Cyclophilin D Inhibitor for Rescuing Aβ-Mediated Mitochondrial Dysfunction” (ACS Med Chem Lett, 2016).

How the values were obtained:
[1] = biological target: Peptidyl-prolyl cis-trans isomerase F, mitochondrial (Mus musculus) (UniProt Q99KR7); experiment: Inhibition of cyclophilin D in mouse brain cortical mitochondria assessed as suppression of calcium-induced mitochondrial swelling incubated for 5 mins by spectrophotometric analysis
Peptidyl-prolyl cis-trans isomerase F, mitochondrial (Mus musculus), sequence (Q99KR7 whole entry): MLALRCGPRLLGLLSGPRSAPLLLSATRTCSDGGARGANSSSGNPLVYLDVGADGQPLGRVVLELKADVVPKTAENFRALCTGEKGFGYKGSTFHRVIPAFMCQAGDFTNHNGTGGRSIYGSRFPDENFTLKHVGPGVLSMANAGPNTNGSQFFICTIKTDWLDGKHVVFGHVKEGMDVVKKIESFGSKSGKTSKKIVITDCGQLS
Method in brief: (§1)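 Cortical mitochondria isolated from mice (100 μg) kept on ice for 5 min with or without inhibitor. Swelling then triggered by adding 200 μM Ca2+ to the reaction buffer and compared with vehicle-treated mitochondria.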

[2] = Effect on mouse brain cortical mitochondrial swelling at 10 to 100 uM incubated for 5 mins by spectrophotometric analysis; type: ADME, Mitochondria; method in brief: as §1
SK-N-SH [3] = experiment: Effect on ATP level in human SK-N-SH cells at 10 to 20 uM after 48 hrs by bioluminescence analysis; type: ADME, cell-based
Method in brief: (§2)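 SK-N-SH cells given 5 μM oligomeric Aβ1–42 together with 10 or 20 μM inhibitor, 1 μM CsA, or vehicle. Controls were Aβ alone and cells without Aβ. After 48 h, ATP level or CcO enzymatic activity measured in cell lysates.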

SK-N-SH [4] = experiment: Cytotoxicty against human SK-N-SH cells at 5 to 100 uM after 48 hrs by MTT assay; type: cell-based
Method in brief: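 SK-N-SH cells exposed at 37 °C for 48 h to 0, 5, 10, 25, 50 or 100 μM inhibitor diluted in culture medium, with vehicle as 0. Survival and toxicity read by MTT reduction.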

SK-N-SH [5] = experiment: Effect on cytochrome c oxidase activity in human SK-N-SH cells at 10 to 20 uM after 48 hrs by spectrophotometrical analysis; type: ADME, cell-based; method in brief: as §2

For `Cc1nc(-c2ccc(OCC(C)C)c(C#N)c2)sc1C(=O)Nc1ccc(S(N)(=O)=O)cc1`, the inhibition [1] was “Dose-dependent effect”, the Activity [2] was “Non-toxic” and the Activity (SK-N-SH [3]) was “Non-toxic”. The Activity (SK-N-SH [4]) was “Non-toxic” and the Activity (SK-N-SH [5]) was “Non-toxic”.
